According to ChEMBL document CHEMBL4229377, “Design, synthesis and bioevaluation of 1,2,3,9-tetrahydropyrrolo[2,1-b]quinazoline-1-carboxylic acid derivatives as potent neuroprotective agents” (Eur J Med Chem, 2018):
Calls of active or inactive are those of the source. The calls are words filed in the database; no cut-off is given here.

How the values were obtained:
SH-SY5Y [1] = test: Neuroprotective activity against NMDA-induced cell damage in human SH-SY5Y cells assessed as cell viability at 10 uM preincubated for 6 hrs followed by NMDA addition and measured after 30 mins by MTT assay (reference value: 58.7 +/- 2.3%); type: functional; conditions: read-out: Activity
SH-SY5Y [2] = test: Down regulation of NMDA-induced NR2B level in human SH-SY5Y cells at 0.1 to 10 uM preincubated for 6 hrs followed by NMDA addition and measured after 30 mins by Western blot analysis; type: functional, cell-based
Summary of the method: (§1)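 SH-SY5Y lysates were analysed by Western blot for NR2B expression and for p-ERK1/2 relative to total ERK. Data are means ± S.E.M., n = 3, compared against control and NMDA-treated groups.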

[3] = Clearance in human liver microsomes at 10 uM preincubated for 10 mins followed by NADPH addition and measured up to 60 mins; type: ADME, microsome; conditions: read-out: CLH
Summary of the method: (§2)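 Human liver microsomes were incubated for 60 min with an NADPH regenerating system to derive T1/2 and CL (µL/min/mg). A no-cofactor sample, with buffer replacing NADPH, was run alongside over 60 min to give % parent remaining.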

[4] = Metabolic stability in human liver microsomes assessed as parent compound remaining at 10 uM after 60 mins in absence of NADPH; type: ADME, microsome; conditions: read-out: Stability; summary of the method: as §2
[5] = biological target: Glutamate receptor ionotropic, NMDA 2B (Homo sapiens) (UniProt Q13224); test: Antagonist activity at NR2B NMDA receptor in human SH-SY5Y cells assessed as inhibition of NMDA-induced decrease in ERK1/2 phosphorylation at 0.1 to 10 uM preincubated for 6 hrs followed by NMDA addition and measured after 30 mins by Western blot analysis; type: cell-based; summary of the method: as §1
Chain of Glutamate receptor ionotropic, NMDA 2B (Homo sapiens) (Q13224 27-1484 limits assumed): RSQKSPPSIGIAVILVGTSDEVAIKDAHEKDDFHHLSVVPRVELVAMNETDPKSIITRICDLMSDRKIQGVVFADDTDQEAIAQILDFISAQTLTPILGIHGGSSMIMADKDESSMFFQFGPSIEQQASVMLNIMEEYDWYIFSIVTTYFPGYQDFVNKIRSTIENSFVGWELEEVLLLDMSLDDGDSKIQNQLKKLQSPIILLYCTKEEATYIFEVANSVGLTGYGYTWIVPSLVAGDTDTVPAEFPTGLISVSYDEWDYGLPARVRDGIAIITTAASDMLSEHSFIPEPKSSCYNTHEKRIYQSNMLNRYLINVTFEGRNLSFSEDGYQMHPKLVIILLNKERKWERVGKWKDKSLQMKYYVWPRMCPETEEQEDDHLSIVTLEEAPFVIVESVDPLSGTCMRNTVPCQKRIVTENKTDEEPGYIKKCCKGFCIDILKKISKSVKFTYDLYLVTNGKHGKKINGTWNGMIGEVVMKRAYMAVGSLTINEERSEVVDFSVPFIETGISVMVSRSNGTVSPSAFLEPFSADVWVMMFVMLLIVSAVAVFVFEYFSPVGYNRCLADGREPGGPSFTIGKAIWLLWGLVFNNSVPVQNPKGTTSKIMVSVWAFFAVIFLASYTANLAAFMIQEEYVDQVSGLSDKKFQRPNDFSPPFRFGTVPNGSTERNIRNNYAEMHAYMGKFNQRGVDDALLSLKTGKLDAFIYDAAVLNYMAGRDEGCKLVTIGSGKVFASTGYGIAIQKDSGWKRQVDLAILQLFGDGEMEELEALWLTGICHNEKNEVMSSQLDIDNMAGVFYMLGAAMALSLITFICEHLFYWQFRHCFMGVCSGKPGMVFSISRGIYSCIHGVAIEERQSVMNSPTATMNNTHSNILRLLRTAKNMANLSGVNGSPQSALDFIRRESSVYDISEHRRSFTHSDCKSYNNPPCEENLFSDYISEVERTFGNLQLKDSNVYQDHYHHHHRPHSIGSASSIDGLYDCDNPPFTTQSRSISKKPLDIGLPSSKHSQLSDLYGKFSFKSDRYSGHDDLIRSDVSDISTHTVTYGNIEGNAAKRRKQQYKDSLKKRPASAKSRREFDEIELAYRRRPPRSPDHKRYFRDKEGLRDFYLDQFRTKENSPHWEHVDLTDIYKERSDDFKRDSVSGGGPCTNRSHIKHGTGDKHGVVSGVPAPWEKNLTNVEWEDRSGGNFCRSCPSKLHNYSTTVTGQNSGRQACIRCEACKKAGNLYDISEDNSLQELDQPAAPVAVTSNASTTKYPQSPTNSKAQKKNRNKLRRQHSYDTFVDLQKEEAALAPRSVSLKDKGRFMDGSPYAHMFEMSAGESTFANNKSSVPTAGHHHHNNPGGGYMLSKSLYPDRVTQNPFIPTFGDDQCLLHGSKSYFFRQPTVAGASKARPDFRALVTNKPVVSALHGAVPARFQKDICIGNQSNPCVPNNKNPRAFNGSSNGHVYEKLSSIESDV

SH-SY5Y [6] = test: Neuroprotective activity against NMDA-induced cell damage in human SH-SY5Y cells assessed as cell viability at 0.1 uM preincubated for 6 hrs followed by NMDA addition and measured after 30 mins by MTT assay (reference value: 58.7 +/- 2.3%); type: functional; conditions: read-out: Activity
[7] = Half life in human liver microsomes at 10 uM preincubated for 10 mins followed by NADPH addition and measured up to 60 mins; type: ADME, microsome; summary of the method: as §2
SH-SY5Y [8] = test: Neuroprotective activity against NMDA-induced cell damage in human SH-SY5Y cells assessed as cell viability at 100 uM preincubated for 6 hrs followed by NMDA addition and measured after 30 mins by MTT assay (reference value: 58.7 +/- 2.3%)
[9] = biological target: Glutamate receptor ionotropic, NMDA 2B (Homo sapiens) (UniProt Q13224); test: Antagonist activity at NR2B NMDA receptor in human SH-SY5Y cells assessed as inhibition of NMDA-induced intracellular Ca2+ influx at 10 uM incubated for 3 hrs prior to fluo-3AM dye addition for 30 mins followed by NMDA addition and measured every 5 secs by laser scanning confocal microscopic analysis; type: cell-based
Summary of the method: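 SH-SY5Y cells were loaded with fluo-3 AM, and cytoplasmic Ca²⁺ was followed as green fluorescence by laser scanning confocal microscopy over time. NMDA was added at 2 mM final to cells with or without compound pretreatment; n = 9 cells per group.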

SH-SY5Y [10] = test: Neuroprotective activity against NMDA-induced cell damage in human SH-SY5Y cells assessed as cell viability at 1 uM preincubated for 6 hrs followed by NMDA addition and measured after 30 mins by MTT assay (reference value: 58.7 +/- 2.3%); type: functional; conditions: read-out: Activity

SMILES | viability at 10 µM (SH-SY5Y [1]) [%] | Activity (SH-SY5Y [2]) | microsomal CLint at 10 µM [3] [µL/min/mg] | remaining at 1 h, 10 µM [4] [%] | inhibition [5] | viability at 0.1 µM (SH-SY5Y [6]) [%] | half-life at 10 µM [7] [min] | Activity (SH-SY5Y [8]) [%] | inhibition [9] | viability at 1 µM (SH-SY5Y [10]) [%]
O=C(NCCc1ccc(O)cc1)[C@@H]1CCC2=Nc3ccc(Br)cc3CN21 | 84.4 | Active | 46.3 | 99.3 | Active | 75.8 | 29.9 | 78.6 | Active | 80
O=C(NCc1ccc(F)cc1)[C@@H]1CCC2=Nc3ccc(Br)cc3CN21 | 70.4 |  |  |  |  | 64.8 |  | 60.1 |  | 70.4
O=C(Nc1ccc(O)cc1)[C@@H]1CCC2=Nc3ccccc3CN21 | 70.1 |  |  |  |  | 67.7 |  | 70.9 |  | 68.3
O=C(NCc1ccc(O)cc1)[C@H]1CCC2=Nc3ccc(Br)cc3CN21 | 67.4 |  |  |  |  | 75 |  | 56.9 |  | 78
N=C(NCc1ccc(O)cc1)[C@@H]1CCC2=Nc3ccccc3CN21 | 70.2 |  |  |  |  | 61.6 |  | 64.3 |  | 69.2
O=C(NCCCc1ccccc1)[C@@H]1CCC2=Nc3ccccc3CN21 | 63.4 |  |  |  |  | 67.2 |  | 30.3 |  | 71.2
Cc1ccc(CNC(=O)[C@@H]2CCC3=Nc4ccccc4CN32)cc1 | 72.5 |  |  |  |  | 66.2 |  | 54.5 |  | 73.4
O=C(NCc1ccc(F)cc1)[C@@H]1CCC2=Nc3ccccc3CN21 | 78.9 |  |  |  |  | 67.1 |  | 63.2 |  | 72.6
O=C(OCc1ccccc1)[C@@H]1CCC2=Nc3ccccc3CN21 | 66.1 |  |  |  |  | 61 |  | 57.4 |  | 65.5
O=C(N[C@H](CO)Cc1ccccc1)[C@@H]1CCC2=Nc3ccccc3CN21 | 79.6 |  |  |  |  | 67.1 |  | 72.4 |  | 82.6
COc1ccc(CNC(=O)[C@@H]2CCC3=Nc4ccccc4CN32)cc1 | 74.1 |  |  |  |  | 68.1 |  | 64.4 |  | 71.8
O=C(NCCc1ccc(O)cc1)[C@H]1CCC2=Nc3ccccc3CN21 | 70.5 |  |  |  |  | 65.2 |  | 68 |  | 80.7
COc1ccc(NC(=O)[C@@H]2CCC3=Nc4ccccc4CN32)cc1 | 66.4 |  |  |  |  | 64.7 |  | 48.4 |  | 72.7
COc1ccc(COC(=O)[C@@H]2CCC3=Nc4ccccc4CN32)cc1 | 65.3 |  | 1180 | 3.2 |  | 61.4 | 1.2 | 63.6 |  | 64.1
O=C(NCCc1ccc(O)cc1)[C@H]1CCC2=Nc3ccc(Br)cc3CN21 | 78.2 |  |  |  |  | 67.8 |  | 81.5 |  | 74.5
O=C(NCCCc1ccccc1)[C@H]1CCC2=Nc3ccc(Br)cc3CN21 | 65.4 |  |  |  |  | 58.1 |  | 44.1 |  | 72.1
O=C(Nc1ccc(O)cc1)[C@@H]1CCC2=Nc3ccc(Br)cc3CN21 | 68 |  |  |  |  | 62.9 |  | 68.4 |  | 66.2
O=C(NCc1ccc(F)cc1)[C@H]1CCC2=Nc3ccccc3CN21 | 72.9 |  |  |  |  | 71.1 |  | 63.9 |  | 74.7
C[C@@H]([C@@H](O)c1ccc(O)cc1)N1CCC(Cc2ccccc2)CC1 [(S)-IFENPRODIL] | 79.5 |  | 109 | 87.3 |  | 71 | 12.8 | 65.1 |  | 72.7

SMILES | viability at 10 µM (SH-SY5Y [1]) [%] | Activity (SH-SY5Y [2]) | microsomal CLint at 10 µM [3] [µL/min/mg] | remaining at 1 h, 10 µM [4] [%] | inhibition [5] | viability at 0.1 µM (SH-SY5Y [6]) [%] | half-life at 10 µM [7] [min] | Activity (SH-SY5Y [8]) [%] | inhibition [9] | viability at 1 µM (SH-SY5Y [10]) [%]
COc1ccc(CNC(=N)[C@@H]2CCC3=Nc4ccccc4CN32)cc1 | 66.1 |  |  |  |  | 64.8 |  | 56.9 |  | 65.8
COc1ccc(CNC(=O)[C@@H]2CCC3=Nc4ccc(Br)cc4CN32)cc1 | 74.3 |  |  |  |  | 60.4 |  | 55.3 |  | 68.8
O=C(NCc1ccc(O)cc1)[C@@H]1CCC2=Nc3ccccc3CN21 | 73.8 |  |  |  |  | 67.6 |  | 70.3 |  | 72
O=C(Nc1ccc(O)cc1)[C@H]1CCC2=Nc3ccccc3CN21 | 69.6 |  |  |  |  | 65.6 |  | 73.3 |  | 67.2
O=C(NCCCc1ccccc1)[C@H]1CCC2=Nc3ccccc3CN21 | 70.2 |  |  |  |  | 62.2 |  | 42 |  | 71.6
O=C(NCc1ccccc1)[C@@H]1CCC2=Nc3ccccc3CN21 | 70.5 |  |  |  |  | 68.4 |  | 64.4 |  | 71.6
O=C(NCCc1ccccc1)[C@@H]1CCC2=Nc3ccccc3CN21 | 80 |  |  |  |  | 73.7 |  | 57.5 |  | 77.6
COc1ccc(CNC(=O)[C@H]2CCC3=Nc4ccccc4CN32)cc1 | 76.2 |  |  |  |  | 66.6 |  | 58.4 |  | 70.7
O=C(NCc1ccc(O)cc1)[C@H]1CCC2=Nc3ccccc3CN21 | 64.2 |  |  |  |  | 65.2 |  | 60.9 |  | 68
O=C(NCCc1ccc(O)cc1)[C@@H]1CCC2=Nc3ccccc3CN21 | 81.4 |  |  |  |  | 67.7 |  | 67.8 |  | 78.1
O=C(NCCc1c[nH]c2ccccc12)[C@@H]1CCC2=Nc3ccccc3CN21 | 80.9 |  |  |  |  | 66.2 |  | 78.2 |  | 72
COc1ccc(CCNC(=O)[C@@H]2CCC3=Nc4ccccc4CN32)cc1 | 75.1 |  |  |  |  | 73 |  | 60 |  | 81
O=C(NCCCc1ccccc1)[C@@H]1CCC2=Nc3ccc(Br)cc3CN21 | 66.1 |  |  |  |  | 69.1 |  | 42.2 |  | 76.6
N=C(NCc1ccccc1)[C@@H]1CCC2=Nc3ccccc3CN21 | 68.8 |  |  |  |  | 61.6 |  | 66.4 |  | 68.6
O=C(NCCc1ccc(F)cc1)[C@@H]1CCC2=Nc3ccccc3CN21 | 68.1 |  |  |  |  | 71.4 |  | 33.5 |  | 75.4
O=C(Nc1ccc(O)cc1)[C@H]1CCC2=Nc3ccc(Br)cc3CN21 | 68.3 |  |  |  |  | 61.7 |  | 66 |  | 71.3
O=C(NCc1ccc(O)cc1)[C@@H]1CCC2=Nc3ccc(Br)cc3CN21 | 76 |  |  |  |  | 69 |  | 60 |  | 73.5
O=C(Nc1ccccc1)[C@@H]1CCC2=Nc3ccccc3CN21 | 60.4 |  |  |  |  | 68.7 |  | 54.6 |  | 71.4
